In the library only some 9.6% were active in any assay of this set; here they are far more common.
L major viab: Leishmania major promastigote growth inhibition, primary screen; Leishmania major promastigotes, resazurin fluorescence viability; inhibition, % at 10 µM; 200,000 compounds, 9% hits; AID 1063, 2008; in the data active = inhibition above about 50%;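 note: promastigotes grown with compound for 44 hours at 28 °C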
Ba/F3 V617F tox: reduced viability of JAK2V617F-dependent Ba/F3 cells, primary screen, JAK2V617F inhibitor project, cell-based, Ba/F3 EpoR-JAK2V617F, luminescence | ATP luminescence | inhibition, % at 5.6 µM | 220,000 compounds, 1.1% hits | AID 1446, 2008;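 active = inhibition above the campaign mean plus 3 SD over all tested compounds, cut at about 24% in these data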;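 note: cytokine-independent growth of Ba/F3 cells driven by EpoR plus mutant JAK2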
APP 5UTR inh: inhibitors of APP translation via 5'UTR reporter, primary screen, APP 5'UTR luciferase, SH-SY5Y cells | SH-SY5Y APP 5'UTR-luciferase reporter, luminescence | inhibition, % at 2 µM | 190,000 compounds, 0.82% hits;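 active = inhibition above a set limit, derived from the sample mean plus 3 SD, cut at about 45% in these data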
BaF3 parental: parental Ba/F3 cell viability inhibition, counter-screen for JAK2V617F inhibitor project, murine pro-B, CellTiter-Glo luminescence; AID 1486, 2009; inhibition, % at 5.6 µM; CellTiter-Glo ATP luminescence; 220,000 compounds, 1.1% hits;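 active = inhibition above a per-campaign cutoff, the mean inhibition of all tested compounds plus 3 SD, cut at about 27% in these data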
MT stabilizer: microtubule stabilizers in HeLa cells, primary screen, imaging, high-content imaging. HeLa tubulin immunostaining HCS, 24 h; share of cells brighter than vehicle mean+2SD. % tubulin-high responders, % at 10 µM. 200,000 compounds, 0.83% hits. AID 2205, 2009;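 active = plate Z-score above 3 for both tubulin-high and condensed-nucleus cell shares, with cell loss under 80%, at 10 µM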;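 note: anti alpha tubulin signal scored within the nucleus-defined area of each cell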
bCat nuc transl: modulators of beta-catenin nuclear translocation, primary screen, imaging, HeLa cells, immunofluorescence, high-content. nuclear translocation activity, % at 5 µM. 190,000 compounds, 0.3% hits. AID 1665, 2009;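 active = nuclear translocation activity above 50% at 5 µM, with a well cell count of 50 or more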;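 note: per-cell ratio of nuclear to cytoplasmic median beta-catenin stain intensity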
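Technique: fluorescence imaging of beta-catenin antibody stain plus DAPI / Material: human HeLa cell line / Incubation: compound treatment 24 h, 37°C, 5% CO2 / Read-out basis: % activation of per-cell nuclear versus cytoplasmic median beta-catenin signal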
Large screens that a line does not name were inactive.

CCN1CCCC1CNCc1cc(OC)c(OC)c(OC)c1 (stereo not drawn)	none
CC1CC(C)(C)Nc2ccc(OC(=O)c3ccco3)cc21 (stereo not drawn)	L major viab 98
CCc1c(C)nc(SC(C(=O)O)c2ccccc2)c(C#N)c1C (stereo not drawn)	none
COc1ccc(Nc2ccc(N3C(=O)CC(C)C3=O)cc2[N+](=O)[O-])cc1OC (stereo not drawn)	none
Cc1ccc(NC(=S)NCC23C=CC(O2)C2C(=O)N(c4ccc(C)cc4)C(=O)C23)cc1 (stereo not drawn)	L major viab 92
CSc1nc(Oc2ccc3ccccc3c2)c2sccc2n1	MT stabilizer 41, bCat nuc transl 86
O=C(CN1C(=O)NC2(CCCCCCC2)C1=O)N1CCc2ccccc2C1	L major viab 67.5
CN1CCC(N(C)C(=O)CNC(=O)c2ccc(C(C)(C)C)cc2)CC1	none
O=C(O)CNc1ccc(S(=O)(=O)C(F)(F)F)cc1[N+](=O)[O-]	none (no result: L major viab, APP 5UTR inh, MT stabilizer)
O=C(/C=C/c1cccs1)Nc1nccs1	none
OC(COCc1ccccc1)CN1CCN(Cc2ccc3c(c2)OCO3)CC1 (stereo not drawn)	L major viab 90
CN(C(=O)COC(=O)CNC(=O)c1sc2ccccc2c1Cl)c1ccccc1	none (no result: bCat nuc transl)
CCOc1ccc(NC(=S)N(CCc2c(C)[nH]c3ccc(C)cc23)Cc2ccncc2)cc1	L major viab 70
Cc1sc2ncn(CC(=O)Nc3cccc(S(N)(=O)=O)c3)c(=O)c2c1-c1ccccc1	none (no result: L major viab, APP 5UTR inh, MT stabilizer)
Cc1cc2oc(C(=O)Nc3ccc(S(=O)(=O)N4CCCC(C)C4)cc3)cc(=O)c2cc1Cl (stereo not drawn)	none
O=C(OCC(=O)N1CCCC1)c1ccc(NS(=O)(=O)c2cccs2)cc1O	none
CCOc1cccc(OCCCCN2CCCCC2)c1	L major viab 97
Cc1ccccc1C=Nc1ccccc1C(N)=O	MT stabilizer 22
CC(=O)OC(COC1C[C@@H]2CC[C@@]1(C)C2(C)C)C[N+]1(C)CCCCC1 (stereo partly drawn)	BaF3 parental 39 (no result: L major viab, APP 5UTR inh, MT stabilizer)
CC1CC(C)CN(c2ccc([N+](=O)[O-])nc2)C1 (stereo not drawn)	none
NC(=O)c1sc2nnc(-c3ccccc3)c(-c3ccccc3)c2c1N	none (no result: L major viab, APP 5UTR inh, MT stabilizer)
Cc1cc(C)nc(-n2nc(C)c3c(C(F)(F)F)cc(=O)[nH]c32)n1	none
CCCC(=O)NC(Nc1c(C)n(C)n(-c2ccccc2)c1=O)C(Cl)(Cl)Cl (stereo not drawn)	none
Nc1ccc2oc(-c3cc(Br)ccc3Cl)nc2c1	Ba/F3 V617F tox 33, APP 5UTR inh 46, BaF3 parental 38
COc1ccc(N=C(c2ccccc2)c2c(C)[nH]n(-c3ccccc3)c2=O)c(OC)c1	none (no result: L major viab, APP 5UTR inh, MT stabilizer)
CN(C)c1ccc(C(CNS(=O)(=O)c2ccc(F)cc2)c2c[nH]c3ccccc23)cc1 (stereo not drawn)	L major viab 79
CCC(=O)Nc1cccc2cccnc12	none
COC(=O)c1cc2ccsc2n1CC(=O)Nc1ccc(N(C)C)cc1	none
CCOc1ccc(CN2CCN(CC(O)Cn3c4ccccc4c4ccccc43)CC2)cc1 (stereo not drawn)	L major viab 96.0
O=C(c1cnn2c(C(F)(F)F)cc(-c3ccc4c(c3)OCO4)nc12)N1CCCC1	L major viab 76.6
CCn1c(=N)n(CC(=O)c2ccc(Br)s2)c2ccccc21	none (no result: L major viab, APP 5UTR inh, MT stabilizer)
CCOc1ccc(NC(=S)N(CCc2ccncc2)C(C)C)cc1	none
O=C(O)COCC(=O)NC1CCN(Cc2ccccc2)CC1	none (no result: L major viab, APP 5UTR inh, MT stabilizer)
COc1ccc(CCNCC(=O)N2C(C)CCCC2C)cc1OC (stereo not drawn)	none
COc1ccc(Cn2ccnc2)cc1Br	L major viab 71.5
CCN(CC)S(=O)(=O)c1ccc(-c2nnco2)cc1	none
CCOc1cc(CNc2ccc3c(c2)OCCO3)cc(Br)c1OC	Ba/F3 V617F tox 72, APP 5UTR inh 94, BaF3 parental 73, bCat nuc transl 143
Cc1cccc(C)c1NC(=S)NC(C)CCc1ccccc1 (stereo not drawn)	L major viab 60.5
N#CCCN1CCN(Cc2cc(-c3ccccc3)ccc2O)CC1	L major viab 91
C/C(=N\NC(=O)c1cccnc1)c1cc2ccccc2o1	none
Fc1ccc(CNCc2ccccc2Cl)cc1	none
Cc1ccccc1CN(c1ccc(C(=O)Nc2ccccc2C(=O)NCc2ccco2)cc1)S(C)(=O)=O	L major viab 81.3
O=C(Cc1ccccc1)NC1CCN(Cc2ccccc2)CC1	L major viab 82
O=C(Cc1ncc(C(F)(F)F)cc1Cl)NCc1ccco1	none
Cn1nc(-c2ccccc2)cc1NS(=O)(=O)c1ccc(C#N)cc1	none (no result: L major viab, APP 5UTR inh, MT stabilizer)
CCOc1ccc(OCCN(C)Cc2ccccc2)cc1	L major viab 92.8
C/C(=N\N=C1\NC(=O)CC(C(=O)O)S1)c1ccc(F)cc1 (stereo not drawn)	L major viab 52 (no result: bCat nuc transl)
COC(=O)c1sc(SC)c(S(=O)(=O)C(C)C)c1N/N=C(\C#N)C(=O)c1ccccc1	none (no result: L major viab, APP 5UTR inh, MT stabilizer)
CC(C)C[C@H](NC(=O)OC(C)(C)C)c1nnc(SCc2cccc(F)c2)o1	L major viab 69 (no result: bCat nuc transl)
CC(C)(C)c1nc2ccccc2c2nnc(SCC(=O)Nc3nccs3)n12	MT stabilizer 42
COc1ccc2nc(C)cc(SCC(=O)N/N=C/c3cccc4ccccc34)c2c1	bCat nuc transl 77
COc1ccc(O)c(C=Nc2cc(NC(C)=O)c(Cl)cc2Cl)c1	L major viab 64.3 (no result: bCat nuc transl)
COc1ccc(C(CC(=O)c2ccc(O)cc2)S(=O)(=O)c2ccc(C)cc2)cc1 (stereo not drawn)	L major viab 90.9
COc1ccc(C2C3=C(Nc4ncnn42)c2ccccc2CCC3)cc1 (stereo not drawn)	none
CC(C(=O)N1CCN(Cc2ccc3c(c2)OCO3)CC1)c1ccc([N+](=O)[O-])cc1 (stereo not drawn)	L major viab 80
CCOC(=O)C1=C(N)Oc2ccc3ccccc3c2C1c1cccnc1 (stereo not drawn)	L major viab 98
CCN1CCN(c2ncnc3c2c(-c2ccccc2)cn3-c2ccc(F)cc2)CC1	L major viab 86
NC(=O)c1oc2ccccc2c1NC(=O)C1COc2ccccc2O1 (stereo not drawn)	none
Cc1cccc(-n2c(SCc3cc(=O)n4c(C)cccc4n3)nc3[nH]ncc3c2=O)c1	L major viab 96.5
CCOC(=O)N1CCC(N2CCN(S(=O)(=O)c3ccc(Cl)cc3)CC2)CC1	L major viab 95
N=c1n(CCN2CCCCC2)c2ccccc2n1CC(O)c1ccco1 (stereo not drawn)	none (no result: L major viab, APP 5UTR inh, MT stabilizer)
CCOC(=O)C1=NN(C(C)=O)C2C(=O)N(CC)C(=O)C12 (stereo not drawn)	none (no result: L major viab, APP 5UTR inh, MT stabilizer)
CCN(CC)S(=O)(=O)c1ccc(C2=NOC3(C2)N(C)c2ccccc2C3(C)C)cc1 (stereo not drawn)	L major viab 83.5 (no result: bCat nuc transl)
C=C(C)CC(c1ccccc1)N(C(C)=O)c1ccco1 (stereo not drawn)	none
N#Cc1c(N2CCCCC2)nc(N2CCCCC2)c2c1CCN(Cc1ccccc1)C2	L major viab 100.2
COc1ccccc1-n1c(CNc2c(C)cccc2C)nnc1SCC(=O)N1CCOCC1	none
